Test results: ChEMBL document CHEMBL1134320, “Structure of protein tyrosine phosphatase 1B in complex with inhibitors bearing two phosphotyrosine mimetics” (J Med Chem, 2001)
Each block holds one compound with its values, some of them ahead of it.

Tests used:
[1] = target: T1, M-phase inducer phosphatase 1 (Homo sapiens) (UniProt P30304); experiment: Inhibitory activity against Protein tyrosine phosphatase cell division cycle 25A at 250 uM
T1 sequence (whole entry): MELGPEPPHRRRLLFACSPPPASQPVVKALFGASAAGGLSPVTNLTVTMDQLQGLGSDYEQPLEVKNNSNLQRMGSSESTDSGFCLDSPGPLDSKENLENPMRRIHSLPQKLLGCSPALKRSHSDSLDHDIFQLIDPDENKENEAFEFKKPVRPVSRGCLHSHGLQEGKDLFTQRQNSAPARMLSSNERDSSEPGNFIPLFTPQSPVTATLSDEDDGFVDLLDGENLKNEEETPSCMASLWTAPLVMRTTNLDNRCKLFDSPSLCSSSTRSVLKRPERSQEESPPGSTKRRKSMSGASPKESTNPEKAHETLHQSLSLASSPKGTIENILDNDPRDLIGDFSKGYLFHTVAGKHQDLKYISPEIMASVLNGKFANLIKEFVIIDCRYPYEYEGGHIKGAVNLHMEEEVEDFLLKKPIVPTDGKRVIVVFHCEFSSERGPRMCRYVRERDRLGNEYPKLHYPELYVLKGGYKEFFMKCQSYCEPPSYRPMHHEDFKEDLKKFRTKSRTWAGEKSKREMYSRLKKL

[2] = target: T2, Tyrosine-protein phosphatase non-receptor type 4 (Homo sapiens) (UniProt P29074); experiment: Inhibitory activity against Protein tyrosine phosphatase PTPmeg-1 at 250 uM
T2 sequence (whole entry): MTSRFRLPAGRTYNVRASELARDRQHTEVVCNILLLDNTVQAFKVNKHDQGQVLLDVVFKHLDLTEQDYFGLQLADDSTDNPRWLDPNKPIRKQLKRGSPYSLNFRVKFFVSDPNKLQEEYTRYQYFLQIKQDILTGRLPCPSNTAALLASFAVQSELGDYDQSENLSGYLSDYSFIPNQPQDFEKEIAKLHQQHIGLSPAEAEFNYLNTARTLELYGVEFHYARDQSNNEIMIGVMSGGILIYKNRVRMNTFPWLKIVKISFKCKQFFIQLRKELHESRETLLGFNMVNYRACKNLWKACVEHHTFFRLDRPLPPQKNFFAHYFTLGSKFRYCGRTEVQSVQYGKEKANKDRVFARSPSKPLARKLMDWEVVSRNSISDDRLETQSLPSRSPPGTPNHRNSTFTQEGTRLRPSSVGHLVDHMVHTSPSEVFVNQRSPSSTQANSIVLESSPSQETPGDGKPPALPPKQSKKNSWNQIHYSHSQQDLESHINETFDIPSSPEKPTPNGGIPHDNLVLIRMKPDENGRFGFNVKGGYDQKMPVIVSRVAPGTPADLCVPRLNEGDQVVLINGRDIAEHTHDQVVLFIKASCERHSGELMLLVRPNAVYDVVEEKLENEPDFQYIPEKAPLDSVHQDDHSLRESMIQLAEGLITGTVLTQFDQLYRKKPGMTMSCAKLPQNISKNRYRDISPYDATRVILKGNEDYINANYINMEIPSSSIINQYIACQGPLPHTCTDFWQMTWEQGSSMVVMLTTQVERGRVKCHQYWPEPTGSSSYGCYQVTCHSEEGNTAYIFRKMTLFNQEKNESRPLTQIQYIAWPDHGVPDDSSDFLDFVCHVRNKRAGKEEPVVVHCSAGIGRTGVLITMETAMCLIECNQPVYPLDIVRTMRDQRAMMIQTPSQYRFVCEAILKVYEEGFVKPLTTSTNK
Summary of the method: (§1)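 Percent inhibition was measured at the single inhibitor concentration given in the line, using the FDP fluorogenic substrate at about each enzyme's KM. For CDC25a, flag-tagged protein was made in Sf9 cells (moi 5, 27 °C, 72 h) and purified on anti-flag resin to over 80% purity.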

[3] = target: T2, Tyrosine-protein phosphatase non-receptor type 4 (Homo sapiens); experiment: Inhibitory activity against Protein tyrosine phosphatase PTPmeg-1 at 500 uM
Summary of the method: as §1

[4] = target: T2, Tyrosine-protein phosphatase non-receptor type 4 (Homo sapiens); experiment: Inhibitory activity against Protein tyrosine phosphatase PTPmeg-1 at 380 uM
Summary of the method: as §1

[5] = target: T1, M-phase inducer phosphatase 1 (Homo sapiens); experiment: Inhibitory activity against Protein tyrosine phosphatase cell division cycle 25A at 250 uM
Summary of the method: as §1

inhibition [1]: 16% | inhibition [2]: 9%
SMILES: O=P(O)(O)C(F)(F)c1ccc(CCCCc2ccc(C(F)(F)P(=O)(O)O)cc2)cc1

inhibition [3]: 30%
SMILES: O=P(O)(O)C(F)(F)c1ccc(COc2ccccc2OCc2ccc(C(F)(F)P(=O)(O)O)cc2)cc1

inhibition [4]: 30%
SMILES: O=P(O)(O)C(F)(F)c1ccc(COc2cccc(OCc3ccc(C(F)(F)P(=O)(O)O)cc3)c2)cc1

inhibition [2]: 2% | inhibition [5]: 13%
SMILES: O=P(O)(O)C(F)(F)c1ccc(COCCOCc2ccc(C(F)(F)P(=O)(O)O)cc2)cc1
